Reference: ChEMBL document CHEMBL1795332, “Renin inhibitors for the treatment of hypertension: design and optimization of a novel series of pyridone-substituted piperidines” (Bioorg Med Chem Lett, 2011)

tested on: not listed separately; assay: Oral bioavailability in Sprague-Dawley rat at 30 mg/kg; format: ADME, organism-based; conditions: in vivo

bioavailability [%] | Compound
28 | COCCCc1cc(Cl)cc(CN(C(=O)[C@H]2CNCC[C@@H]2c2ccn(C)c(=O)c2)C2CC2)c1
7 | COCCCc1cc(C)c(C)c(CN(C(=O)[C@H]2CNCC[C@@H]2c2ccn(C)c(=O)c2)C2CC2)c1
2 | COCCCc1cc(CN(C(=O)[C@H]2CNCC[C@@H]2c2ccn(C)c(=O)c2)C2CC2)c2ncccc2c1
8 | COCCCn1cc(CN(C(=O)[C@H]2CNCC[C@@H]2c2ccn(C)c(=O)c2)C2CC2)c2c(F)cccc21
22 | COCCCn1cc(CN(C(=O)[C@H]2CNCC[C@@H]2c2ccn(C)c(=O)c2)C2CC2)c2c(Cl)cccc21
30 | Cn1ccc([C@H]2CCNC[C@@H]2C(=O)N(Cc2cn(Cc3cccc(F)c3)c3cccc(F)c23)C2CC2)cc1=O
17 | Cn1ccc([C@H]2CCNC[C@@H]2C(=O)N(Cc2cn(Cc3ccc(F)cc3)c3cccc(F)c23)C2CC2)cc1=O

tested on: not listed separately; assay: Oral bioavailability in Sprague-Dawley rat at 3 mg/kg; format: ADME, organism-based; conditions: in vivo

bioavailability [%] | Compound
3 | COCCCn1cc(CN(C(=O)[C@H]2CNCC[C@@H]2c2ccn(C)c(=O)c2)C2CC2)c2c(Br)cccc21

target: T1, Renin (Homo sapiens, UniProt P00797); assay: Inhibition of human recombinant renin using Q-FRET substrate after 3 hrs by fluorescence assay; conditions: not given
T1 sequence (P00797 whole entry): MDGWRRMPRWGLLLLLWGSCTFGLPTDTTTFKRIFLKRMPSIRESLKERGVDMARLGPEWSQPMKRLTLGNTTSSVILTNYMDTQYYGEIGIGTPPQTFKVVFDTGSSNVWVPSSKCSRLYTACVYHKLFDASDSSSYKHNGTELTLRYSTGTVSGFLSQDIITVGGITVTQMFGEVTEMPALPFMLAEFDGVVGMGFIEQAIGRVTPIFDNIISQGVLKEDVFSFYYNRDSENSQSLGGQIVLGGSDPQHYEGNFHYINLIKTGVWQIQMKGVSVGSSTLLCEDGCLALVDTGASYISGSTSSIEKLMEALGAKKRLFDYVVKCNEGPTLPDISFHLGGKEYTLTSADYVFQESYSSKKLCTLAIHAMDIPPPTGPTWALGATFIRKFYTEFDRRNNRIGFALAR

IC50 [nM] | Compound
3 | COCCCc1cc(Cl)cc(CN(C(=O)[C@H]2CNCC[C@@H]2c2ccn(C)c(=O)c2)C2CC2)c1
0.6 | COCCCc1cc(C)c(C)c(CN(C(=O)[C@H]2CNCC[C@@H]2c2ccn(C)c(=O)c2)C2CC2)c1
0.8 | COCCCc1cc(CN(C(=O)[C@H]2CNCC[C@@H]2c2ccn(C)c(=O)c2)C2CC2)c2ncccc2c1
0.32 | COCCCn1cc(CN(C(=O)[C@H]2CNCC[C@@H]2c2ccn(C)c(=O)c2)C2CC2)c2c(F)cccc21
0.12 | COCCCn1cc(CN(C(=O)[C@H]2CNCC[C@@H]2c2ccn(C)c(=O)c2)C2CC2)c2c(Cl)cccc21
0.07 | COCCCn1cc(CN(C(=O)[C@H]2CNCC[C@@H]2c2ccn(C)c(=O)c2)C2CC2)c2c(Br)cccc21
0.06 | Cn1ccc([C@H]2CCNC[C@@H]2C(=O)N(Cc2cn(Cc3cccc(F)c3)c3cccc(F)c23)C2CC2)cc1=O
0.05 | Cn1ccc([C@H]2CCNC[C@@H]2C(=O)N(Cc2cn(Cc3ccc(F)cc3)c3cccc(F)c23)C2CC2)cc1=O

target: Voltage-gated inwardly rectifying potassium channel KCNH2 (Homo sapiens, UniProt Q12809); assay: Inhibition of human ERG; conditions: not given
Sequence (Q12809 whole entry): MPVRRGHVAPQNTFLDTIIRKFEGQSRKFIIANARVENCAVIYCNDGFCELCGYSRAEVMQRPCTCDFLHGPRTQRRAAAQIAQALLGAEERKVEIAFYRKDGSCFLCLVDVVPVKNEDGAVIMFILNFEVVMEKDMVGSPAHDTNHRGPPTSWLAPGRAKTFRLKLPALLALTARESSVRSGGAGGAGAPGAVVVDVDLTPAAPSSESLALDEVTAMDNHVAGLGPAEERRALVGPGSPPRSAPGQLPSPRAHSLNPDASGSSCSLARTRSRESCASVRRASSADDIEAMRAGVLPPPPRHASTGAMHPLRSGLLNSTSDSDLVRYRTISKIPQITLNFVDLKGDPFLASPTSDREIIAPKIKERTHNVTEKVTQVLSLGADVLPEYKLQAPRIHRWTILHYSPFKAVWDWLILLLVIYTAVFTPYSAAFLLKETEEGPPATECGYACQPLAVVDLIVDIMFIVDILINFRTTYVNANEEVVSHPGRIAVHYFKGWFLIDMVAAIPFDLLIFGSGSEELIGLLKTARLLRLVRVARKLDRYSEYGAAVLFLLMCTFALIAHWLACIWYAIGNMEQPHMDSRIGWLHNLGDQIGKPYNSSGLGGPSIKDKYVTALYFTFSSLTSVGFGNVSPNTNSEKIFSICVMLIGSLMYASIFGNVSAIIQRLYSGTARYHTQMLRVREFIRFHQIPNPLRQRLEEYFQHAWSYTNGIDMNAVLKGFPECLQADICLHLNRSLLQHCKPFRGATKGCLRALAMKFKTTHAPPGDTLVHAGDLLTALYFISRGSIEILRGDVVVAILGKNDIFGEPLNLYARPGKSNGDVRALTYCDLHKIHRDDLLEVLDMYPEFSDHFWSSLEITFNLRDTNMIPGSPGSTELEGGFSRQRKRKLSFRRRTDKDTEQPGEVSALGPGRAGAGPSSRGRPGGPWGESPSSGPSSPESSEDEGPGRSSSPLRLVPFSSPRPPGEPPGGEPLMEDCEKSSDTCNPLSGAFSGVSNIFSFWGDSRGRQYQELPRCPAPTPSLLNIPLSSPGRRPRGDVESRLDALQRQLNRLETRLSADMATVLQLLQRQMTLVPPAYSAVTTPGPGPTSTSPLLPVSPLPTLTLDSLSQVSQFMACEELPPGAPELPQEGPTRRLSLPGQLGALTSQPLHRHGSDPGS

Compound | Ki [nM]
COCCCc1cc(Cl)cc(CN(C(=O)[C@H]2CNCC[C@@H]2c2ccn(C)c(=O)c2)C2CC2)c1 | 7600
COCCCc1cc(CN(C(=O)[C@H]2CNCC[C@@H]2c2ccn(C)c(=O)c2)C2CC2)c2ncccc2c1 | 27000
COCCCn1cc(CN(C(=O)[C@H]2CNCC[C@@H]2c2ccn(C)c(=O)c2)C2CC2)c2c(F)cccc21 | > 29000
COCCCn1cc(CN(C(=O)[C@H]2CNCC[C@@H]2c2ccn(C)c(=O)c2)C2CC2)c2c(Cl)cccc21 | 23000
COCCCn1cc(CN(C(=O)[C@H]2CNCC[C@@H]2c2ccn(C)c(=O)c2)C2CC2)c2c(Br)cccc21 | 11000
Cn1ccc([C@H]2CCNC[C@@H]2C(=O)N(Cc2cn(Cc3cccc(F)c3)c3cccc(F)c23)C2CC2)cc1=O | 1200
Cn1ccc([C@H]2CCNC[C@@H]2C(=O)N(Cc2cn(Cc3ccc(F)cc3)c3cccc(F)c23)C2CC2)cc1=O | 750

target: T1, Renin; assay: Inhibition of renin in human plasma using Q-FRET substrate pretreated for 10 mins before substrate addition measured after 1 hr; conditions: not given

IC50 [nM] | Compound
6.5 | COCCCc1cc(Cl)cc(CN(C(=O)[C@H]2CNCC[C@@H]2c2ccn(C)c(=O)c2)C2CC2)c1
1 | COCCCc1cc(C)c(C)c(CN(C(=O)[C@H]2CNCC[C@@H]2c2ccn(C)c(=O)c2)C2CC2)c1
2.2 | COCCCc1cc(CN(C(=O)[C@H]2CNCC[C@@H]2c2ccn(C)c(=O)c2)C2CC2)c2ncccc2c1
0.87 | COCCCn1cc(CN(C(=O)[C@H]2CNCC[C@@H]2c2ccn(C)c(=O)c2)C2CC2)c2c(F)cccc21
0.64 | COCCCn1cc(CN(C(=O)[C@H]2CNCC[C@@H]2c2ccn(C)c(=O)c2)C2CC2)c2c(Cl)cccc21
0.57 | COCCCn1cc(CN(C(=O)[C@H]2CNCC[C@@H]2c2ccn(C)c(=O)c2)C2CC2)c2c(Br)cccc21
0.63 | Cn1ccc([C@H]2CCNC[C@@H]2C(=O)N(Cc2cn(Cc3cccc(F)c3)c3cccc(F)c23)C2CC2)cc1=O
0.48 | Cn1ccc([C@H]2CCNC[C@@H]2C(=O)N(Cc2cn(Cc3ccc(F)cc3)c3cccc(F)c23)C2CC2)cc1=O

target: T2, CYP3A4 (Homo sapiens, UniProt P08684); assay: Reversible inhibition of CYP3A4 assessed as conversion of testosterone to 6-beta-hydroxytestosterone at 10 uM relative to control; format: ADME; conditions: probe testosterone
T2 sequence (P08684 whole entry): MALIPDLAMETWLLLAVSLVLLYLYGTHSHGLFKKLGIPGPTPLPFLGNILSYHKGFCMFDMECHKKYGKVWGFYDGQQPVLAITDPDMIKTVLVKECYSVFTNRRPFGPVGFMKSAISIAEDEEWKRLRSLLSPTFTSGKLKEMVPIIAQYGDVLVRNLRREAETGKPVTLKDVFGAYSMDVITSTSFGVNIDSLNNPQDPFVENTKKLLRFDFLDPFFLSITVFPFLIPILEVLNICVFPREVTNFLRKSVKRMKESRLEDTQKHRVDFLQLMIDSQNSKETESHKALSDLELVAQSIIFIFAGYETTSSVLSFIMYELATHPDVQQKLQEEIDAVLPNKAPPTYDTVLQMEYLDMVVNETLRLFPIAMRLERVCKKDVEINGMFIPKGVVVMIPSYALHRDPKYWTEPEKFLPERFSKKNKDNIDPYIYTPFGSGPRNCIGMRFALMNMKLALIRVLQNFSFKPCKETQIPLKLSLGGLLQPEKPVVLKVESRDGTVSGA

activity % at 10 µM [%] | Compound
23 | COCCCc1cc(Cl)cc(CN(C(=O)[C@H]2CNCC[C@@H]2c2ccn(C)c(=O)c2)C2CC2)c1
85 | COCCCc1cc(CN(C(=O)[C@H]2CNCC[C@@H]2c2ccn(C)c(=O)c2)C2CC2)c2ncccc2c1
41 | COCCCn1cc(CN(C(=O)[C@H]2CNCC[C@@H]2c2ccn(C)c(=O)c2)C2CC2)c2c(F)cccc21
48 | COCCCn1cc(CN(C(=O)[C@H]2CNCC[C@@H]2c2ccn(C)c(=O)c2)C2CC2)c2c(Cl)cccc21
63 | COCCCn1cc(CN(C(=O)[C@H]2CNCC[C@@H]2c2ccn(C)c(=O)c2)C2CC2)c2c(Br)cccc21
18 | Cn1ccc([C@H]2CCNC[C@@H]2C(=O)N(Cc2cn(Cc3cccc(F)c3)c3cccc(F)c23)C2CC2)cc1=O
16 | Cn1ccc([C@H]2CCNC[C@@H]2C(=O)N(Cc2cn(Cc3ccc(F)cc3)c3cccc(F)c23)C2CC2)cc1=O

target: T2, CYP3A4; assay: Time dependent inhibition of CYP3A4 assessed as conversion of testosterone to 6-beta-hydroxytestosterone at 10 uM relative to control; format: ADME; conditions: probe testosterone
Outline: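 Rate of CYP3A4 conversion of testosterone (250 μM) to 6-β-hydroxytestosterone measured before and after a 30 min incubation with compound at 10 μM (in DMSO). Difference expressed as % loss.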

inhibition at 10 µM [%] | Compound
1 | COCCCc1cc(Cl)cc(CN(C(=O)[C@H]2CNCC[C@@H]2c2ccn(C)c(=O)c2)C2CC2)c1
15 | COCCCc1cc(C)c(C)c(CN(C(=O)[C@H]2CNCC[C@@H]2c2ccn(C)c(=O)c2)C2CC2)c1
16 | COCCCc1cc(CN(C(=O)[C@H]2CNCC[C@@H]2c2ccn(C)c(=O)c2)C2CC2)c2ncccc2c1
0 | COCCCn1cc(CN(C(=O)[C@H]2CNCC[C@@H]2c2ccn(C)c(=O)c2)C2CC2)c2c(F)cccc21
19 | COCCCn1cc(CN(C(=O)[C@H]2CNCC[C@@H]2c2ccn(C)c(=O)c2)C2CC2)c2c(Cl)cccc21
48 | COCCCn1cc(CN(C(=O)[C@H]2CNCC[C@@H]2c2ccn(C)c(=O)c2)C2CC2)c2c(Br)cccc21
39 | Cn1ccc([C@H]2CCNC[C@@H]2C(=O)N(Cc2cn(Cc3cccc(F)c3)c3cccc(F)c23)C2CC2)cc1=O
70 | Cn1ccc([C@H]2CCNC[C@@H]2C(=O)N(Cc2cn(Cc3ccc(F)cc3)c3cccc(F)c23)C2CC2)cc1=O
